Calls of active or inactive are those of the source. The calls are words filed in the database; no cut-off is given here.
What was measured:
[1] = system: DU-145; test: Cytotoxicity against human DU145 cells at 10 uM after 72 hrs by MTT assay; format: functional, cell-based
How it was run: (§1)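 Three-day MTT screen with 5000–10,000 cells/well and 72 h compound exposure at the top screening concentration. After 3 h of MTT uptake, lysis with 10% SDS–0.01 N HCl, then A540 read after 1 h. % cytotoxicity = (1 − X/R1)×100, where X is treated minus blank absorbance and R1 is untreated control absorbance.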

[2] = system: A549; test: Cytotoxicity against human A549 cells at 10 uM after 72 hrs by MTT assay; format: functional, cell-based; how it was run: as §1
[3] = system: HBL-100; test: Cytotoxicity against human HBL100 cells at 10 uM after 72 hrs by MTT assay; format: functional, cell-based; how it was run: as §1
[4] = system: SW-620; test: Cytotoxicity against human SW620 cells at 10 uM after 72 hrs by MTT assay; format: functional, cell-based; how it was run: as §1
[5] = system: PA-1; test: Cytotoxicity against human PA1 cells at 10 uM after 72 hrs by MTT assay; format: functional, cell-based; how it was run: as §1
[6] = Antiinflammatory activity in C57BL/6 mouse DC assessed as inhibition of LPS-induced IL1-beta production at 0.1 ug/ml after 24 hrs by ELISA; format: functional
How it was run: (§2)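 Dendritic cells grown from femoral bone marrow of 8–12-week-old C57BL/6 mice in RPMI-1640 with 10% FBS and 20 ng/ml rmGM-CSF at 37 °C, 5% CO2. Day-6 immature DCs were stimulated with 10 ng/ml LPS plus compound for 24 h. Supernatant cytokine/chemokine measured by ELISA (pg/ml); % change = (B−A)/A×100, versus LPS-stimulated DCs alone.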

[7] = Antiinflammatory activity in C57BL/6 mouse DC assessed as inhibition of LPS-induced IL1-beta production at 1 ug/ml after 24 hrs by ELISA; format: functional; how it was run: as §2
[8] = Antiinflammatory activity in C57BL/6 mouse DC assessed as inhibition of LPS-induced TNFalpha production at 1 ug/ml after 24 hrs by ELISA; format: functional; how it was run: as §2
[9] = system: KB; test: Cytotoxicity against human KB cells at 10 uM after 72 hrs by MTT assay; format: functional, cell-based; how it was run: as §1
[10] = Antiinflammatory activity in C57BL/6 mouse DC assessed as inhibition of LPS-induced IP-10 production at 0.1 ug/ml after 24 hrs by ELISA; format: functional; how it was run: as §2
[11] = Antiinflammatory activity in C57BL/6 mouse DC assessed as inhibition of LPS-induced TNFalpha production at 0.1 ug/ml after 24 hrs by ELISA; format: functional; how it was run: as §2
[12] = Cytotoxicity against mouse NIH/3T3 cells at 10 uM after 72 hrs by MTT assay; format: cell-based; conditions: nih3t3, 72 h; how it was run: as §1
[13] = Antiinflammatory activity in C57BL/6 mouse DC assessed as inhibition of LPS-induced IP-10 production at 1 ug/ml after 24 hrs by ELISA; format: functional; how it was run: as §2
[14] = system: MIA PaCa-2; test: Cytotoxicity against human MIAPaCa2 cells at 10 uM after 72 hrs by MTT assay; format: functional, cell-based; how it was run: as §1
[15] = system: K562; test: Cytotoxicity against human K562 cells at 10 uM after 72 hrs by MTT assay; format: functional, cell-based; how it was run: as §1
[16] = system: ECV-304; test: Cytotoxicity against human ECV304 cells at 10 uM after 72 hrs by MTT assay; format: functional, cell-based; how it was run: as §1
[17] = Antiinflammatory activity in C57BL/6 mouse DC assessed as inhibition of LPS-induced IL-6 production at 0.1 ug/ml after 24 hrs by ELISA; format: functional; how it was run: as §2
[18] = system: HBL-100; test: Cytotoxicity against human HBL100 cells after 72 hrs by MTT assay; format: functional, cell-based; conditions: HBL-100, 72 h
[19] = system: A549; test: Cytotoxicity against human A549 cells after 72 hrs by MTT assay; format: functional, cell-based; conditions: A549, 72 h
[20] = system: MIA PaCa-2; test: Cytotoxicity against human MIAPaCa2 cells after 72 hrs by MTT assay; format: functional, cell-based; conditions: MIA PaCa-2, 72 h
[21] = system: SW-620; test: Cytotoxicity against human SW620 cells after 72 hrs by MTT assay; format: functional, cell-based; conditions: SW-620, 72 h
[22] = system: DU-145; test: Cytotoxicity against human DU145 cells after 72 hrs by MTT assay; format: functional, cell-based; conditions: DU-145, 72 h
[23] = Antiinflammatory activity in C57BL/6 mouse DC assessed as inhibition of LPS-induced IL-6 production at 1 ug/ml after 24 hrs by ELISA; format: functional; how it was run: as §2
[24] = system: ECV-304; test: Cytotoxicity against human ECV304 cells after 72 hrs by MTT assay; format: functional, cell-based; conditions: Homo sapiens, ECV-304, 72 h; read-out: IC50
[25] = Cytotoxicity against mouse NIH/3T3 cells after 72 hrs by MTT assay; format: cell-based, NIH3T3
[26] = system: KB; test: Cytotoxicity against human KB cells after 72 hrs by MTT assay; format: functional, cell-based
[27] = system: K562; test: Cytotoxicity against human K562 cells after 72 hrs by MTT assay; format: functional, cell-based; conditions: K562, 72 h
[28] = system: PA-1; test: Cytotoxicity against human PA1 cells after 72 hrs by MTT assay; format: functional, cell-based; conditions: PA-1, 72 h

SMILES | Activity [1] | Activity [2] | Activity [3] | Activity [4] | Activity [5] | inhibition (INH) [6] | inhibition (INH) [7] | inhibition (INH) [8] | Activity [9] | inhibition (INH) [10] | inhibition (INH) [11] | Activity [12] | inhibition (INH) [13] | Activity [14] | Activity [15] | Activity [16] | inhibition (INH) [17] | IC50 [18] | IC50 [19] | IC50 [20] | other results
C#CCn1cc(C(=O)NC(CC(=O)NC2CCCC2)c2ccccc2)c(=O)c2cccnc21 (centres undefined) | inactive | inactive | inactive | inactive | inactive | 62.4% | 52.1% | 34.7% | inactive | 38.8% | 19.3% | Not Active | 25% | inactive | inactive | inactive |  |  |  |  | 
C#CCn1cc(C(=O)NC(CC(=O)Nc2ccccc2)c2ccccc2)c(=O)c2cc(F)c(Cl)nc21 (centres undefined) |  |  |  |  |  | 84.8% | 106.8% | 99% |  | 17.3% | 80% |  | 102.4% |  |  |  | 60% | 9.3 µM | > 10 µM | 6.9 µM | IC50 [21]: 5.7 µM; IC50 [22]: 5.9 µM; inhibition (INH) [23]: 96%; IC50 [24]: > 10 µM; IC50 ([25]; Mus musculus, NIH3T3, 72 h, read-out: IC50): 9.7 µM; IC50 [26]: > 10 µM; IC50 [27]: 6.6 µM; IC50 [28]: 2.1 µM
C#CCn1cc(C(=O)NC(CC(=O)Nc2ccccn2)c2ccccc2)c(=O)c2cccnc21 (centres undefined) | inactive | inactive | inactive | inactive | inactive | 34.1% | 50.1% |  | inactive |  |  | Not Active |  | inactive | inactive | inactive | 74.4% |  |  |  | inhibition (INH) [23]: 74.9%
C#CCn1cc(C(=O)NC(CC(=O)Nc2ccccc2)c2ccccc2)c(=O)c2cccnc21 (centres undefined) |  |  |  |  |  | 75.1% | 78.5% | 29.7% |  | 31.7% | 19.1% |  | 33.1% |  |  |  |  | > 10 µM | > 10 µM | > 10 µM | IC50 [21]: > 10 µM; IC50 [22]: 7.2 µM; IC50 [24]: > 10 µM; IC50 ([25]; nih3t3): Not Active; IC50 [26]: > 10 µM; IC50 [27]: > 10 µM; IC50 [28]: > 10 µM

— ChEMBL document CHEMBL1153592, “1,8-Naphthyridine-3-carboxamide derivatives with anticancer and anti-inflammatory activity” (Eur J Med Chem, 2009)
